Results on 2 compounds are retold here after article PMC10793096 (Acta Pharmaceutica Sinica. B, 2023).

For experiment [1], the system named is CT26 (murine colon carcinoma) cell line. Briefly: Colorimetric MTT cytotoxicity assay, CT26. Format: cell-based. (Tetrazolium assays rely on reduction of a dye to a coloured formazan, in cell work by metabolically active cells.)
The test system of experiment [2] is MRC-5 (human lung fibroblasts, non-cancerous). Briefly: Colorimetric MTT cytotoxicity assay, MRC-5. It is filed as cell-based. To be noted: MRC5, 72 h, read-out: IC50 MRC-5. An outline of the steps:
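MRC-5 cells from ATCC, trypsinized, seeded at 6000 cells/well (6 × 10^4 cells/mL), grown 24 h, then exposed 72 h to test compound serially diluted in complete medium. Medium replaced with MTT in media (5 mg/mL) for 45 min; formazan dissolved in DMSO, OD at 570 nm. T/C versus untreated cells; IC50 interpolated from concentration-effect curves; ≥3 independent experiments, triplicates per concentration.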

In experiment [3] the test system is MCF-7 (human breast adenocarcinoma) cell line. Briefly: Colorimetric MTT cytotoxicity assay, MCF-7. Format: cell-based. As to conditions: for IC50: Homo sapiens.
In experiment [4] the test system is MRC-5 (human lung fibroblasts, non-cancerous). To be noted: read-out: IC50 MRC-5; taken from the literature; cited from earlier work.

Structures are written as SMILES. Read-outs that look alike come from different tables or passages of the source.

Regarding `C=C(C)[C@H]1CC[C@@]2(C)CC[C@]3(C)C[C@H]4[C@@H](C)CC(=O)[C@H]4/C(C=O)=C\C[C@H]3[C@H]12` [compound 1, Variecolin], the “SF CT26 (selectivity factor)” value in experiment [1] (IC50(MRC-5)/IC50(CT26)) was 1.1. The IC50 in experiment [1] (Mus musculus, CT26, 72 h, read-out: IC50 CT26) was 1000 ± 300 nM; in experiment [2], 1100 ± 200 nM; in experiment [3] (MCF7, 72 h, read-out: IC50 MCF-7) it was 1400 ± 300 nM; in experiment [3] (MCF7, read-out: IC50s in both cancer cell lines), 1000 to 8000 nM. In addition, the “SF MCF-7 (selectivity factor)” value in experiment [3] (IC50(MRC-5)/IC50(MCF-7)) came out at 0.8.

Turning to `CC(=O)O[C@H]1C(=O)[C@@]2(C)[C@H]([C@H](OC(=O)c3ccccc3)[C@]3(O)C[C@H](OC(=O)[C@H](O)[C@@H](NC(=O)c4ccccc4)c4ccccc4)C(C)=C1C3(C)C)[C@]1(OC(C)=O)CO[C@@H]1C[C@@H]2O` [Paclitaxel], the IC50 in experiment [4] was 2.61 nM.
